Only some compounds are listed: those with a hit (about 4.7% of all), similar ones and a draw of the others.
HTR2A ag – activates the mouse 5-HT2A serotonin receptor; CHO-K1 mHTR2A beta-arrestin complementation, luminescence; percent of 30 µM serotonin response; AID 624169; activation, % at 7.6 µM; P35363; 0.66% of 360,000 active;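 active = activation above a run cutoff, the mean activation of all tested compounds plus 3 SD, cut at about 14% in these data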
MC4R barr agon – agonists of human melanocortin 4 receptor (MC4R) beta-arrestin; P32245; U2OS MC4R beta-arrestin complementation, luminescence; percent of melanotan II response, DMSO zero; activation, % at 8.9 µM; 0.98% of 360,000 active; AID 540308;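 active = activation above a per-plate cutoff, the mean activation of sample wells on that plate plus 3 SD, cut at about 8% in these data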
GAA850 FXN act – activators of GAA850 frataxin (FXN) promoter; HEK293 lucGAA850 FXN promoter luciferase reporter, 24 h; percent of 10 µM SAHA response; activation, % at 6 µM; 0.56% of 360,000 active; AID 540364;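 active = activation above the average of all compounds screened plus 3 SD, cutoff fixed separately per campaign, cut at about 7.5% in these data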
AHR act – activators of human aryl hydrocarbon receptor; AHR-responsive luciferase reporter cells, luminescence; activation, % at 5 µM; 2.5% of 320,000 active; AID 2796; in the data active = activation above about 47%
Target sequence (P35869 whole entry, looked up): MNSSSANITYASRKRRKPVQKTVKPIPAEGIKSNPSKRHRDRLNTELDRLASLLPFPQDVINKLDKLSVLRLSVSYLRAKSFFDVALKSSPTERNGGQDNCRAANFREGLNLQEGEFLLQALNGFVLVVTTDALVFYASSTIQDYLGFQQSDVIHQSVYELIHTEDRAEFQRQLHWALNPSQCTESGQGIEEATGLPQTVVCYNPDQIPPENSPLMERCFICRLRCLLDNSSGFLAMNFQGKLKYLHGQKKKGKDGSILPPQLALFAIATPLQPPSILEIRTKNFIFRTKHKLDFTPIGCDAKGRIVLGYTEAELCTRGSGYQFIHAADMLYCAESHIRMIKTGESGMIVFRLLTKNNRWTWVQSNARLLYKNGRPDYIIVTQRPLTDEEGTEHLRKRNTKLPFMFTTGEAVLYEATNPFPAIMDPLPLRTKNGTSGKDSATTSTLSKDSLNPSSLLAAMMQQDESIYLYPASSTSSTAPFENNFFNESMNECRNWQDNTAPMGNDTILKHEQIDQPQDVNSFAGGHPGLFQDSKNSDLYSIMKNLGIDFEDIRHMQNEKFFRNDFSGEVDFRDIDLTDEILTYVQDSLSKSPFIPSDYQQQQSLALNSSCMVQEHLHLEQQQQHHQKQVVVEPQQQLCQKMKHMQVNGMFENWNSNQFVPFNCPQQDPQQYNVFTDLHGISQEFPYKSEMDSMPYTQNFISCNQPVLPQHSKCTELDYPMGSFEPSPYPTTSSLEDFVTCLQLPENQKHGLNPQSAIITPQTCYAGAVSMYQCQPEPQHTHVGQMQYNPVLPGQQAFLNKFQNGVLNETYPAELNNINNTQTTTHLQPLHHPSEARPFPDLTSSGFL
MC4R antagonist – antagonists of human melanocortin 4 receptor (MC4R); 0.48% of 360,000 active; AID 540295; MC4R-expressing cells, MTII-stimulated cAMP, LANCE TR-FRET; inhibition, % at 6.5 µM;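 active = inhibition above its plate's cutoff, the mean of tested wells on that plate plus 3 SD, cut at about 29% in these data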
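System: U2OS-MC4R stable cell line; Technique: Eu-cAMP/anti-cAMP TR-FRET, emission 671 nm; Repeats: single well per compound; Also added: Melanotan II; Dosing: one concentration, 6.5 µM nominal; Schedule: 30-min compound, 1-h challenge, 1-h detection, room temperature.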
A number is an active result; n = inactive; x = no result given.

SMILES | HTR2A ag | MC4R barr agon | GAA850 FXN act | AHR act | MC4R antagonist
Cc1ccc(C(=O)c2oc3ccccc3c2NC(=O)c2cc(-c3ccccc3O)n[nH]2)cc1 | n | n | n | 51 | n
O=c1c2c(-c3cccs3)csc2ncn1/N=C/c1ccc(OC(F)F)cc1 | n | n | n | 56 | n
CC(C)n1cc(/C=C2/SC(=O)N(CC(=O)N3CCCC3)C2=O)c2ccccc21 | n | n | n | n | n
CCCCOCCCNC(=O)C[C@@H]1C[C@@]2(C(=O)OCC)CCCC=C2N(Cc2ccco2)C1=O | n | x | x | x | x
O=C(CC1Sc2ccccc2NC1=O)NNc1cc(Cl)ccc1Cl (stereo not given) | n | n | n | x | n
O=C(Nc1ccc(Cl)c(Cl)c1)Nc1cc(C(=O)NC2CC2)ccc1Cl | x | x | x | 74 | x
CC1=Nc2ccccc2/C1=C/c1sc(=N)n(-c2nccs2)c1O | n | n | n | 73.3 | n
CC(=O)c1sc(N/N=C/c2cccc([N+](=O)[O-])c2)nc1C | n | n | n | n | n
NCCNC(=O)Cc1cccc(NC(=O)Cc2ccc(Nc3ncnc4c3ncn4[C@@H]3O[C@H](CO)[C@@H](O)[C@H]3O)cc2)c1 | n | n | 10.2 | n | n
COc1cc(OC)cc(C(=O)NNC(=O)C2CCCC2)c1 | n | n | n | n | n
CC(=O)OC1COC(n2c(O)c(N=NC(N)=S)c3ccccc32)C(OC(C)=O)C1OC(C)=O (stereo not given) | n | n | n | n | n
C[C@@H]1CN([C@@H](C)CO)C(=O)CCCn2nncc2CO[C@H]1CN(C)S(=O)(=O)c1ccc2ccccc2c1 | n | n | n | x | n
COc1ccc(-c2sc3ccccc3c2-c2ccc(O)cc2)cc1 | n | n | n | n | n
Fc1ccc(Nc2ncnc3sc4c(c23)CCC4)cc1F | n | n | n | 48.5 | n
Cc1cc(Cl)ccc1OCC(=O)N(Cc1cccs1)C1CCS(=O)(=O)C1 (stereo not given) | n | n | n | n | n
COc1ccccc1C(=O)NNC(=O)c1ccc(Br)o1 | n | n | n | 55 | n
Cc1ccc(NC(=O)C2=C(O)CCn3c2nc2ccccc23)cc1 | n | n | n | 57 | n
COC(=O)c1ccc(Cn2c(C)c(C(=O)Nc3cccc(Oc4ccccc4)c3)sc2=O)o1 | n | n | n | x | n
CCCS(=O)(=O)NC(=O)C1(C)CCN(C(=O)c2cccc(C)c2C)C1 (stereo not given) | n | n | n | x | n
Cc1ccc(OCCCCn2ccnc2)c([N+](=O)[O-])c1 | n | n | n | 61 | n
CCN1CCc2nc(N)sc2C1 | n | n | n | n | n
COc1ccc(C(=O)O/N=C(\N)c2ccc(OC)c(OC)c2)c(OC)c1 | n | n | n | n | n
COc1ccc(Cl)cc1N(C(C)=O)c1nc(C)cc(C)c1C#N | n | n | n | 54.2 | n
CN(C)CCN(C(=O)/C=C/c1cccs1)c1nc2ccc(F)cc2s1 | n | n | n | 48.9 | n
Cc1ccc(-c2nc(SCC(=O)NCC3CCCO3)c(-c3ccccc3)[nH]2)cc1 (stereo not given) | n | n | n | 70 | n
SMILES | HTR2A ag | MC4R barr agon | GAA850 FXN act | AHR act | MC4R antagonist
COc1cc(NC(=O)c2ccc(C)cc2)ccc1NC(=O)c1cc2ccccc2o1 | n | n | n | n | n
CCC1(C)N=C(c2ccc3c(c2)OCO3)CC(c2ccccc2O)N1 (stereo not given) | n | n | n | 73 | n
CC(=O)OCC(=O)[C@@]12OC3(CCCC3)O[C@@H]1C[C@H]1[C@@H]3CCC4=CC(=O)C=C[C@]4(C)[C@@]3(F)[C@@H](O)C[C@@]12C | 18 | n | n | n | n
CCc1c(C)c(C#N)c2[nH]c3ccccc3n2c1=S | n | n | n | 58.7 | n
COc1cc(/C=N/Nc2nc3ccccc3[nH]2)ccc1O | n | n | n | 55.0 | n
Nc1cc(=O)[nH]c(SCC(=O)N2CCC(Cc3ccccc3)CC2)n1 | n | n | n | n | n
Cc1cccn2cc(-c3c[nH]c4ccccc34)nc12 | n | n | n | 59 | n
O=C(c1cc2cc(F)ccc2[nH]1)N1CCN(C(=O)c2ccco2)CC1 | n | n | n | 54 | n
COc1ccc(OC)c2c1sc(=NC(=O)c1cccc(N3C(=O)CCC3=O)c1)n2C | n | n | n | 70 | n
O=S(=O)(Nc1nc2ccccc2nc1Nc1cccc(S(=O)(=O)N2CCCCC2)c1)c1ccccc1 | n | 8.5 | n | n | n
COC(=O)C1=CN(c2ccc(C)cc2)C(N)=C(C#N)C1c1ccccc1F (stereo not given) | n | x | x | x | x

High-throughput results (PubChem BioAssay)
